According to ChEMBL document CHEMBL2021777 (J Med Chem, 2012):
Calls of active or inactive are those of the source. The calls are words filed in the database; no cut-off is given here.

Columns and labels:
[1] = biological target: Muscarinic acetylcholine receptor M1 (Homo sapiens) (UniProt P11229); experiment: Displacement of [3H]QNB from M1 receptor at 10 uM
Mus musculus [2] = experiment: Antidepressant activity in BALB/cJ mouse assessed as decrease in immobility at 10 mg/kg, po administered 30 mins prior to testing measured for 6 mins by forced swim test; assay type: functional, organism-based; design: dose 10 mg/kg
Summary of the method: (§1)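 Male BALB/cJ mice, 8−10 weeks old, housed four per cage on a 12 h light−dark cycle. Drug in injectable water was given by oral gavage (10 mL/kg). After 30 min, each mouse was placed in a glass cylinder with 12 cm of ~23 °C water, and floating immobility was timed over a 6 min trial. Analysis was by ANOVA with Fisher's PLSD post hoc test.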

[3] = biological target: Alpha-1D adrenergic receptor (Homo sapiens) (UniProt P25100); experiment: Inhibition of alpha1D adrenergic receptor at 10 uM by radioligand displacement assay
Plasma [4] = experiment: Plasma protein binding in human at 10 uM; assay type: ADME, cell-free
Summary of the method: (§2)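 Binding measured at 10 μM in human plasma and CD-1 mouse plasma; reported as mean percent bound.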

[5] = biological target: Histamine H3 receptor (Homo sapiens) (UniProt Q9Y5N1); experiment: Displacement of [3H]alpha-methylhistamine from H3 histamine receptor at 10 uM
[6] = biological target: Sodium-dependent noradrenaline transporter (Homo sapiens) (UniProt P23975); experiment: Displacement of [3H]Nisoxetine from NET at 10 uM
[7] = biological target: Histamine H4 receptor (Homo sapiens) (UniProt Q9H3N8); experiment: Displacement of [3H]Histamine from H4 histamine receptor at 10 uM
Plasma [8] = experiment: Plasma protein binding in CD1 mouse at 10 uM; assay type: ADME, cell-free; summary of the method: as §2
Mus musculus [9] = experiment: Antidepressant activity in BALB/cJ mouse assessed as decrease in immobility at 3 mg/kg, po administered 30 mins prior to testing measured for 6 mins by forced swim test; assay type: functional, organism-based; design: dose 3 mg/kg; summary of the method: as §1
[10] = biological target: Vasopressin V1a receptor (Homo sapiens) (UniProt P37288); experiment: Displacement of radioligand from Vasopressin V1A receptor; conditions: concentration not given here
[11] = Displacement of [3H]PK11195 from PBR at 10 uM
Plasma [12] = experiment: Cmax in CD1 mouse plasma at 5 mg/kg, po at 10 mins; assay type: ADME, organism-based; design: dose 5 mg/kg, route oral; conditions: in vivo
Summary of the method: (§3)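 Male CD-1 mice received a single oral gavage dose of 5 mg/kg. Drug levels were measured in brain and plasma over time; Cmax and Tmax were taken from the concentration−time profiles.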

Brain = experiment: Half life in CD1 mouse brain at 5 mg/kg, po; assay type: ADME, organism-based; design: dose 5 mg/kg, route oral; conditions: in vivo
Summary of the method: (§4)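 Male CD-1 mice given a single oral gavage dose of 5 mg/kg; plasma and brain concentrations measured over time to derive half-lives, Cmax and Tmax.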

Plasma [13] = experiment: Half life in CD1 mouse plasma at 5 mg/kg, po; assay type: ADME, organism-based; design: dose 5 mg/kg, route oral; conditions: in vivo; summary of the method: as §4
Plasma [14] = experiment: Tmax in CD1 mouse plasma at 5 mg/kg, po; assay type: ADME, organism-based; design: dose 5 mg/kg, route oral; conditions: in vivo; summary of the method: as §4
[15] = Cmax in CD1 mouse brain at 5 mg/kg, po at 30 mins; assay type: ADME, organism-based; design: dose 5 mg/kg, route oral; summary of the method: as §3
Nucleic Acid = experiment: Ratio of drug level in brain to plasma in CD1 mouse at 5 mg/kg, po; assay type: ADME, organism-based; design: dose 5 mg/kg, route oral
Summary of the method: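 Male CD-1 mice, single 5 mg/kg oral gavage dose; brain-to-plasma ratio calculated as Cmax-brain/Cmax-plasma.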

Vasopressin V1a receptor (Homo sapiens), sequence (P37288 whole entry, looked up): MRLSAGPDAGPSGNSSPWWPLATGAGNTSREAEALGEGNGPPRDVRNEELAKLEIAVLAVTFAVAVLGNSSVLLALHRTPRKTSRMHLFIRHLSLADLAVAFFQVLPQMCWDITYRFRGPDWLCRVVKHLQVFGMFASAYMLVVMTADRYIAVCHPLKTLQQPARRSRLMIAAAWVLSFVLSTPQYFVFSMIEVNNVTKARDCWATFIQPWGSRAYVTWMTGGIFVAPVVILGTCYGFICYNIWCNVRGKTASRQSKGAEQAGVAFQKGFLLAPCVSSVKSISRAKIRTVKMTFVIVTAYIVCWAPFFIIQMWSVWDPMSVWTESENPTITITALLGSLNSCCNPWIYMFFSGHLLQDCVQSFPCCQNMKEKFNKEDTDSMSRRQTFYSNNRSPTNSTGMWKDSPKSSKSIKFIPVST
Alpha-1D adrenergic receptor (Homo sapiens), sequence (P25100 whole entry): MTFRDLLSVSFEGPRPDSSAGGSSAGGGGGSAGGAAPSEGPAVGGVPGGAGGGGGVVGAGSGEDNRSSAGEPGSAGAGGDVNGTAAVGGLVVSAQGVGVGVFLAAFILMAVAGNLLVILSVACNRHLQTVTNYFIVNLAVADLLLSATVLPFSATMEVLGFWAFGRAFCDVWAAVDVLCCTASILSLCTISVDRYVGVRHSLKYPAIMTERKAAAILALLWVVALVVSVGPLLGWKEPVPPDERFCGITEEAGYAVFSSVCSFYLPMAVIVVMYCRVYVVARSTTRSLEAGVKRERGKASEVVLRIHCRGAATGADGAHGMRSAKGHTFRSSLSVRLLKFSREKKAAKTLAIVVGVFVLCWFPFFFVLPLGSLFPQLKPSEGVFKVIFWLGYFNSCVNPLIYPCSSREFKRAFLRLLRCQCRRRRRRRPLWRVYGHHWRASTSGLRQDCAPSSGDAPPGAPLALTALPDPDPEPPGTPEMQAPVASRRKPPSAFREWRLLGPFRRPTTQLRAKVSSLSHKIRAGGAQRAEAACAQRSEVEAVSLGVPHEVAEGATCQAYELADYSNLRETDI
Sodium-dependent noradrenaline transporter (Homo sapiens), sequence (P23975 whole entry): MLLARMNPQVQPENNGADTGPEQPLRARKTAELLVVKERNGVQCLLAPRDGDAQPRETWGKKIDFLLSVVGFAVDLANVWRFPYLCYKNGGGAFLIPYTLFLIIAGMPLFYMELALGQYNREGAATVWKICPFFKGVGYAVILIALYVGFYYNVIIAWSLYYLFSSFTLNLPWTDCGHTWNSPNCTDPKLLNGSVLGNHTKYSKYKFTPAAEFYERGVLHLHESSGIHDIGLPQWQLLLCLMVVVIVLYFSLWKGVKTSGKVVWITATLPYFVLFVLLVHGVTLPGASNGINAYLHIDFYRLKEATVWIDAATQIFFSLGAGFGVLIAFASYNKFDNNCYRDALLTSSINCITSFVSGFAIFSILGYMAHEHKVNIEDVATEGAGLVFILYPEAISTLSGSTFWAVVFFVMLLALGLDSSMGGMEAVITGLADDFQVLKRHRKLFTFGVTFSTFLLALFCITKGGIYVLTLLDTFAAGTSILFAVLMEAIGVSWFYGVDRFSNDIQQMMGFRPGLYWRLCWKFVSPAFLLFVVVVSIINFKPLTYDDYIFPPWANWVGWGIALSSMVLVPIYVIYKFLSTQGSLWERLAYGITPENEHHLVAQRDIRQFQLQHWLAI
Histamine H4 receptor (Homo sapiens), sequence (Q9H3N8 whole entry): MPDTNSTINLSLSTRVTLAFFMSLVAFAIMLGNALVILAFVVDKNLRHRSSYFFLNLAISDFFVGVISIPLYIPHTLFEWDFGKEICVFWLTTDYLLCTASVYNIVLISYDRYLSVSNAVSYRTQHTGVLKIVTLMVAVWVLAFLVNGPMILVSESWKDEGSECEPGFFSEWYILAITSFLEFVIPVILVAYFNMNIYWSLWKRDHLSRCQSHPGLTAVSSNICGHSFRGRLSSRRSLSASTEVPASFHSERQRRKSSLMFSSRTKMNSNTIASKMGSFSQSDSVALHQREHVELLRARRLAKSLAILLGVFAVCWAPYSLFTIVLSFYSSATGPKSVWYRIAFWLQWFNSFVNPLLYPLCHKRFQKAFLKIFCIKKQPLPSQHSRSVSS
Histamine H3 receptor (Homo sapiens), sequence (Q9Y5N1 whole entry): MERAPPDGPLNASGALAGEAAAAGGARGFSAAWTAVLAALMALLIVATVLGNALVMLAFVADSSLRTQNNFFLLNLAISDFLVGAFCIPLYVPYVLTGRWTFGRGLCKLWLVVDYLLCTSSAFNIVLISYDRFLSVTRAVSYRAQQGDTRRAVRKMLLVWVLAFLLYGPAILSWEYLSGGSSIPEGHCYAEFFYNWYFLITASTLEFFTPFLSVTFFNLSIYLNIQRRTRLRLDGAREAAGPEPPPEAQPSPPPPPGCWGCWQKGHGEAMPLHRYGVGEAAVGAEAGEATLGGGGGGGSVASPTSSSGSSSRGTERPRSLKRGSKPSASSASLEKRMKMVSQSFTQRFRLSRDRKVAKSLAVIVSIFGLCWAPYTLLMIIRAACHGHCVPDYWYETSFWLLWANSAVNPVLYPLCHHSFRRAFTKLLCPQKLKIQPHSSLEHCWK
Muscarinic acetylcholine receptor M1 (Homo sapiens), sequence (P11229 whole entry): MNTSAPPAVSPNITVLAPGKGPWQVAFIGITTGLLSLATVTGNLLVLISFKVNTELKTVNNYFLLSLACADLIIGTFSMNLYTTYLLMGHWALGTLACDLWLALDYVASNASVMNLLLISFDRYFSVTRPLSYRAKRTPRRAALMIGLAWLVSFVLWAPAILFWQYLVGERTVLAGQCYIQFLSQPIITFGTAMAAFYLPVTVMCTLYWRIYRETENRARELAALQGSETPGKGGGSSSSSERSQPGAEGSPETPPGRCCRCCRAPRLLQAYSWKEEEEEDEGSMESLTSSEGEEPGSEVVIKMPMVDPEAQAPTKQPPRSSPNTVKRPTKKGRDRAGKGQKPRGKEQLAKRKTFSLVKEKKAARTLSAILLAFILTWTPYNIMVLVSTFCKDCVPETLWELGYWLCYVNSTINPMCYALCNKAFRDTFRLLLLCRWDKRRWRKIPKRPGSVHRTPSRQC

| SMILES | inhibition [1] [%] | Activity (Mus musculus [2]) | inhibition [3] [%] | PPB (Plasma [4]) [%] | inhibition [5] [%] | inhibition [6] [%] | inhibition [7] [%] | PPB (Plasma [8]) [%] | Activity (Mus musculus [9]) | inhibition [10] [%] | inhibition [11] [%] | Cmax (Plasma [12]) [ng/mL] | t1/2 (Brain) [h] | t1/2 (Plasma [13]) [h] | Tmax (Plasma [14]) [h] | Cmax [15] [ng/mL] | BPR (Nucleic Acid) |
| --- | --- | --- | --- | --- | --- | --- | --- | --- | --- | --- | --- | --- | --- | --- | --- | --- | --- |
| CNC(=O)OCC[C@H]1C[C@@H]1c1cncc(OC[C@@H]2CCN2)c1 | 12.9 | Active | -2.7 | 8.4 | 5.7 | 69.6 | -8 | 23.8 |  |  |  |  |  |  |  |  |  |
| OCC[C@H]1C[C@@H]1c1cncc(OC[C@@H]2CCN2)c1 |  |  |  |  |  |  |  |  | Active | 29.1 | 4.7 |  |  |  |  |  |  |
| COCC[C@H]1C[C@@H]1c1cncc(OC[C@@H]2CCN2)c1 |  |  | 3.4 |  |  | -0.2 |  |  | Active | 30.5 | -5.9 | 359 | 2.5 | 2.4 | 0.167 | 133 | 0.37 |
